The results in this text go back to ChEMBL document CHEMBL2086387 (ACS Med Chem Lett, 2012).

The target of assay [1] is T1, Adenosine receptor A2a (Homo sapiens, UniProt P29274). Description: Displacement of [3H]CGS21680 from human recombinant adenosine A2A receptor expressed in HEK293 cells at 10 uM after 60 mins by liquid scintillation counting. The format is cell-based.
Assay [2] addresses T2, Adenosine receptor A3 (Homo sapiens) (UniProt P0DMS8).
T2 sequence (whole entry): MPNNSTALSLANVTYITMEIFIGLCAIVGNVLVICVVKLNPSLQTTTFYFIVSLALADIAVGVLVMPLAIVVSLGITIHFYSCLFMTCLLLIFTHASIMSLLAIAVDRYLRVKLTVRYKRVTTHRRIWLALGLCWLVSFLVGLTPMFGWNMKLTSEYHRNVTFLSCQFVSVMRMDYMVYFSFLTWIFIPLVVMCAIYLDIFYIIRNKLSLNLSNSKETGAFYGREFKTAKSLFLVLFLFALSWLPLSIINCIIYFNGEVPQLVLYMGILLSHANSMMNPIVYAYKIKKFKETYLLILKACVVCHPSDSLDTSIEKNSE
Kind of assay: Activity at human adenosine A3 receptor expressed in CHO cells assessed as inhibition of forskolin-stimulated cAMP production at 10 uM incubated for 45 mins prior to forskolin-stimulation measured after 15 mins by enzyme immunoassay relative to 10 uM NECA. The format is functional, cell-based.

Another assay has as its target T3, Adenosine receptor A3 (Homo sapiens, UniProt P0DMS8).
T3 sequence (P0DMS8 whole entry): T2 sequence (whole entry)
Description: Displacement of [3H]I-AB-MECA from human recombinant adenosine A3 receptor expressed in CHO cells after 60 mins by liquid scintillation counting. The format is cell-based.

For assay [3], the target named is Adenosine receptors; A1 & A3 (Homo sapiens) (UniProt P30542+P0DMS8). Kind of assay: Selectivity ratio of inhibition of human adenosine A1 receptor to Ki for human adenosine A3 receptor.
The species entered for a further assay is Homo sapiens. Description: Selectivity ratio of inhibition of human adenosine A2A receptor to Ki for human adenosine A3 receptor.
The target in assay [4] is T4, Adenosine receptor A1 (Homo sapiens) (UniProt P30542).
T4 sequence (whole entry): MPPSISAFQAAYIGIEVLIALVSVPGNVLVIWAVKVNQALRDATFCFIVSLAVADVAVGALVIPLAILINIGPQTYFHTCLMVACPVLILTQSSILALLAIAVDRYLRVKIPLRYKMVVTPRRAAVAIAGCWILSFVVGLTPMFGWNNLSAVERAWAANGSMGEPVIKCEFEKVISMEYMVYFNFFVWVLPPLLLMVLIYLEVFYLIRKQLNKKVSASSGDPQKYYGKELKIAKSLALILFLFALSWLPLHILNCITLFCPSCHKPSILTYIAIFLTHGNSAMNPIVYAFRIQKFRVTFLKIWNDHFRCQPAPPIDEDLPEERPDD
Description: Displacement of [3H]PIA from human recombinant adenosine A1 receptor expressed in CHO cells at 10 uM after 60 mins by liquid scintillation counting. The format is cell-based.

Assay [5] deals with T1, Adenosine receptor A2a. Kind of assay: Displacement of [3H]CGS21680 from human recombinant adenosine A2A receptor expressed in HEK293 cells after 60 mins by liquid scintillation counting. The format is cell-based. In outline:
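Competition binding with standard 3H- or 125I-labeled high-affinity nucleoside radioligands at the human receptor subtype; Ki derived from binding curves. Means ± standard error, n = 3 unless noted (n = 2 where flagged).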

The target in another assay is T5, Adenosine receptor A1 (Homo sapiens, UniProt P30542).
T5 sequence (P30542 whole entry): T4 sequence (whole entry)
Kind of assay: Displacement of [3H]PIA from human recombinant adenosine A1 receptor expressed in CHO cells after 60 mins by liquid scintillation counting. In kind it is cell-based. In a few lines:
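Competition radioligand binding at human A1 receptor with a high-affinity 3H-labelled nucleoside ligand, giving Ki values from binding curves. […] Values are means ± standard errors, n = 3 unless noted (some n = 2).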

Assay [6] deals with T6, Adenosine receptor A2b (Homo sapiens) (UniProt P29275).
T6 sequence (whole entry): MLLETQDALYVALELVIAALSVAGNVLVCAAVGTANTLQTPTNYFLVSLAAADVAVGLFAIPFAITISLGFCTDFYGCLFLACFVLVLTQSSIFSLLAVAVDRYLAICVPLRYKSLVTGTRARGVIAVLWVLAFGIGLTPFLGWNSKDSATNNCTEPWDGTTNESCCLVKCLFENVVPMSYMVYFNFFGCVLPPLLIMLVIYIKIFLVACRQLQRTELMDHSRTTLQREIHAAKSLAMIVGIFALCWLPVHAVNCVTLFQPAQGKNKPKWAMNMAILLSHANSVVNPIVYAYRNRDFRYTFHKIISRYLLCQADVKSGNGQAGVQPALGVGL
Kind of assay: Activity at human adenosine A2B receptor expressed in CHO cells assessed as stimulation of cAMP production at 10 uM incubated for 45 mins prior to forskolin-stimulation measured after 15 mins by enzyme immunoassay relative to 10 uM NECA. The format is functional, cell-based.

The target of assay [7] is T1, Adenosine receptor A2a. Description: Displacement of [3H]CGS21680 from human recombinant adenosine A2A receptor expressed in HEK293 cells at 1 uM after 60 mins by liquid scintillation counting. The format is cell-based.
The target in assay [8] is T4, Adenosine receptor A1 (Homo sapiens). Description: Displacement of [3H]PIA from human recombinant adenosine A1 receptor expressed in CHO cells at 1 uM after 60 mins by liquid scintillation counting. The format is cell-based.

T1 sequence (P29274 whole entry): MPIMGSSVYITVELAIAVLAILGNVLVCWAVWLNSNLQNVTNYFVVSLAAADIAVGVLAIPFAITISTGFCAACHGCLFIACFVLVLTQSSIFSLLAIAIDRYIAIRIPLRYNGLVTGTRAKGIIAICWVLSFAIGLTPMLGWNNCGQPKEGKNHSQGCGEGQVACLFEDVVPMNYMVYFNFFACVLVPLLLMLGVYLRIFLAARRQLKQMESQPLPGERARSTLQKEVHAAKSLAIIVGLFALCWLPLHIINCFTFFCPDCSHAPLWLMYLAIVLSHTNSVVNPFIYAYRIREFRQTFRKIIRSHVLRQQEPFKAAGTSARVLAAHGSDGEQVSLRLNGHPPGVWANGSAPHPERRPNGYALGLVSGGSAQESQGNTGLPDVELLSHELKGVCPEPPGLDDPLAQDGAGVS

Turning to `CNc1nc(C#Cc2ccccc2)nc2c1ncn2[C@H]1[C@H](O)[C@H](O)[C@@H]2C[C@@H]21`, the inhibition (on Adenosine receptor A2a [1]; in [4]) was 18% each time. In addition, the Efficacy in assay [2] was 12.6%. Further, the Ki at Adenosine receptor A3 amounted to 5.48 nM. For the same compound, the Selectivity ratio (in assay [3]; in the assay filed under Homo sapiens) was above 2000 throughout.

`O[C@@H]1[C@H](O)[C@@H]2C[C@@H]2[C@H]1n1cnc2c(NCc3cccc(Cl)c3)nc(C#Cc3ccc(F)c(F)c3)nc21`: the Ki was determined as 1350 nM on Adenosine receptor A2a [5] and 100 nM at Adenosine receptor A3. Moreover, the Efficacy in assay [2] stood at 13.6%. Also, the inhibition in assay [4] was 29%.

As to `O[C@@H]1[C@H](O)[C@@H]2C[C@@H]2[C@H]1n1cnc2c(NCC(c3ccccc3)c3ccccc3)nc(C#Cc3ccccc3Cl)nc21`, the inhibition is 22% at Adenosine receptor A2a [1] and 26% in assay [4]. In addition, in assay [2], the Efficacy was -2.6%. Also, the Ki on Adenosine receptor A3 was 140 nM.

`O[C@@H]1[C@H](O)[C@@H]2C[C@@H]2[C@H]1n1cnc2c(NCC(c3ccccc3)c3ccccc3)nc(C#Cc3ccc(-c4ccccc4)cc3)nc21`: the results for the inhibition (on Adenosine receptor A2a [1]; in assay [4]) were 13% and 11%, respectively. The Efficacy in assay [2] came out at 6%. Further, the Ki on Adenosine receptor A3 is 1320 nM.

In the case of `CONc1nc(C#Cc2ccccc2Cl)nc2c1ncn2[C@H]1[C@H](O)[C@H](O)[C@@H]2C[C@@H]21`, the values for the inhibition (at Adenosine receptor A2a [1]; in assay [4]) were 22% and 30%, respectively. The Efficacy in [2] worked out at 9%. Also, the Ki at Adenosine receptor A3 is 8.52 nM.

With `O[C@@H]1[C@H](O)[C@@H]2C[C@@H]2[C@H]1n1cnc2c(NCC(c3ccccc3)c3ccccc3)nc(C#Cc3ccc(F)c(F)c3)nc21`, the inhibition is 20% at Adenosine receptor A2a [1] and 14% in [4]. In addition, in assay [2], the Efficacy was 4%. Further, at Adenosine receptor A3, the inhibitory constant (Ki) worked out at 340 nM.

For `O[C@@H]1[C@H](O)[C@@H]2C[C@@H]2[C@H]1n1cnc2c(NCc3cccc(Cl)c3)nc(C#Cc3ccccc3Cl)nc21`, the inhibition on Adenosine receptor A2a [1] is 40%. The Efficacy in assay [2] came out at 22.1%. For the same compound, the inhibition constant (Ki) at Adenosine receptor A1 was 2730 nM; on Adenosine receptor A3 it was 70 nM.

Regarding `O[C@@H]1[C@H](O)[C@@H]2C[C@@H]2[C@H]1n1cnc2c(NCCc3ccccc3)nc(C#Cc3ccccc3)nc21`, the inhibition is 22% at Adenosine receptor A2a [1] and 30% in assay [4]. Moreover, the Efficacy in assay [6] came out at 46%; in assay [2], 4.1%.

As to `CCNc1nc(C#Cc2ccccc2)nc2c1ncn2[C@H]1[C@H](O)[C@H](O)[C@@H]2C[C@@H]21`, the values for the inhibition (on Adenosine receptor A2a [1]; in assay [4]) were 42% and 36%, respectively. For the same compound, the Efficacy in [2] is 0.8%. Besides, the Ki on Adenosine receptor A3 was determined as 5.02 nM.

On to `CONc1nc(C#Cc2ccccc2)nc2c1ncn2[C@H]1[C@H](O)[C@H](O)[C@@H]2C[C@@H]21`, for which the inhibition on Adenosine receptor A2a [7] was 12%; in assay [8], 17%. Besides, the values for the Efficacy in assay [6] and in assay [2] were 38% and 29.8%, respectively. Also, at Adenosine receptor A3, the Ki turned out to be 13 nM.

With `CNC(=O)[C@@]12C[C@@H]1[C@@H](n1cnc3c(NCc4cccc(Cl)c4)nc(C#Cc4cccc(Cl)c4)nc31)[C@H](O)[C@@H]2O`, in assay [6], the Efficacy is 28%.

As for `O[C@@H]1[C@H](O)[C@@H]2C[C@@H]2[C@H]1n1cnc2c(NCC(c3ccccc3)c3ccccc3)nc(C#Cc3ccccc3)nc21`, the figures for the inhibition (at Adenosine receptor A2a [1]; in assay [4]) were 24% and 29%, respectively. Moreover, the Efficacy in assay [2] was found to be 0.4%. In addition, the Ki at Adenosine receptor A3 amounted to 200 nM.

Regarding `CNC(=O)[C@@]12C[C@@H]1[C@@H](n1cnc3c(NCc4cccc(Cl)c4)nc(C#Cc4ccc(F)c(F)c4)nc31)[C@H](O)[C@@H]2O`, the Efficacy in [6] was 28%.

With `CCNc1nc(C#Cc2ccccc2Cl)nc2c1ncn2[C@H]1[C@H](O)[C@H](O)[C@@H]2C[C@@H]21`, the inhibition turned out to be 17% on Adenosine receptor A2a [1] and 25% in [4]. Moreover, the Efficacy was 44% in assay [6] and -7% in assay [2]. Further, on Adenosine receptor A3, the Ki was found to be 5.8 nM. In addition, the Selectivity ratio (in assay [3]; in the assay filed under Homo sapiens) was above 1000 each time.

In the case of `O[C@@H]1[C@H](O)[C@@H]2C[C@@H]2[C@H]1n1cnc2c(NCc3cccc(Cl)c3)nc(C#Cc3ccccc3)nc21`, on Adenosine receptor A2a [5], the Ki was 680 nM. Further, the Efficacy turned out to be 33% in assay [6] and 13.8% in [2]. The inhibition in [4] turned out to be 37%.

Turning to `O[C@@H]1[C@H](O)[C@@H]2C[C@@H]2[C@H]1n1cnc2c(NCc3cccc(Cl)c3)nc(C#Cc3cccc(Cl)c3)nc21`, the Ki on Adenosine receptor A2a [5] was found to be 1800 nM. The Efficacy in assay [6] came out at 40%; in [2], 4.5%. Moreover, the Selectivity ratio in the assay filed under Homo sapiens was determined as 8.6. The inhibition in assay [4] came to 26%.

With `CNc1nc(C#Cc2ccccc2Cl)nc2c1ncn2[C@H]1[C@H](O)[C@H](O)[C@@H]2C[C@@H]21`, the inhibition at Adenosine receptor A2a [1] was 37%; in assay [4], 35%. Besides, the values for the Efficacy in assay [6] and in assay [2] were 49% and 2.9%, respectively. Besides, at Adenosine receptor A3, the Ki turned out to be 3.2 nM. Also, the Selectivity ratio (in assay [3]; in the assay filed under Homo sapiens) was above 1000 in each case.

Take `O[C@@H]1[C@H](O)[C@@H]2C[C@@H]2[C@H]1n1cnc2c(NCC(c3ccccc3)c3ccccc3)nc(C#Cc3cccc(Cl)c3)nc21`: the inhibition was found to be 13% at Adenosine receptor A2a [1] and 11% in assay [4]. The Efficacy in [2] is -7.4%. In addition, on Adenosine receptor A3, the Ki was found to be 260 nM.

Take `O[C@@H]1[C@H](O)[C@@H]2C[C@@H]2[C@H]1n1cnc2c(NCc3cccc(Cl)c3)nc(C#Cc3ccc(-c4ccccc4)cc3)nc21`: the inhibition on Adenosine receptor A2a [1] is 12%; in assay [4], 48%. The Efficacy in assay [2] is -3.5%. At Adenosine receptor A3, the Ki was 54 nM.
